The source made the active and inactive calls. No cut-off for these calls is given here.
Experiments:
[1] = Cytotoxicity against mouse NIH/3T3 cells after 72 hrs by MTT assay; type: cell-based, NIH3T3
ECV-304 [2] = assay: Cytotoxicity against human ECV304 cells after 72 hrs by MTT assay; type: functional, cell-based; settings: Homo sapiens, ECV-304, 72 h; read-out: IC50
[3] = Antiinflammatory activity in C57BL/6 mouse DC assessed as inhibition of LPS-induced IL1-beta production at 0.1 ug/ml after 24 hrs by ELISA; type: functional
Outline: (§1)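 Dendritic cells grown from femoral bone marrow of 8–12-week-old C57BL/6 mice in RPMI-1640 with 10% FBS and 20 ng/ml rmGM-CSF at 37 °C, 5% CO2. Day-6 immature DCs were stimulated with 10 ng/ml LPS plus compound for 24 h. Supernatant cytokine/chemokine measured by ELISA (pg/ml); % change = (B−A)/A×100, versus LPS-stimulated DCs alone.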

SW-620 [4] = assay: Cytotoxicity against human SW620 cells after 72 hrs by MTT assay; type: functional, cell-based; settings: SW-620, 72 h
PA-1 [5] = assay: Cytotoxicity against human PA1 cells after 72 hrs by MTT assay; type: functional, cell-based; settings: PA-1, 72 h
[6] = Antiinflammatory activity in C57BL/6 mouse DC assessed as inhibition of LPS-induced IL-6 production at 0.1 ug/ml after 24 hrs by ELISA; type: functional; outline: as §1
KB [7] = assay: Cytotoxicity against human KB cells after 72 hrs by MTT assay; type: functional, cell-based
DU-145 [8] = assay: Cytotoxicity against human DU145 cells after 72 hrs by MTT assay; type: functional, cell-based; settings: DU-145, 72 h
A549 [9] = assay: Cytotoxicity against human A549 cells after 72 hrs by MTT assay; type: functional, cell-based; settings: A549, 72 h
HBL-100 [10] = assay: Cytotoxicity against human HBL100 cells after 72 hrs by MTT assay; type: functional, cell-based; settings: HBL-100, 72 h
[11] = Antiinflammatory activity in C57BL/6 mouse DC assessed as inhibition of LPS-induced TNFalpha production at 0.1 ug/ml after 24 hrs by ELISA; type: functional; outline: as §1
K562 [12] = assay: Cytotoxicity against human K562 cells after 72 hrs by MTT assay; type: functional, cell-based; settings: K562, 72 h
MIA PaCa-2 [13] = assay: Cytotoxicity against human MIAPaCa2 cells after 72 hrs by MTT assay; type: functional, cell-based; settings: MIA PaCa-2, 72 h
[14] = Antiinflammatory activity in C57BL/6 mouse DC assessed as inhibition of LPS-induced IL-6 production at 1 ug/ml after 24 hrs by ELISA; type: functional; outline: as §1
[15] = Antiinflammatory activity in C57BL/6 mouse DC assessed as inhibition of LPS-induced IL1-beta production at 1 ug/ml after 24 hrs by ELISA; type: functional; outline: as §1
[16] = Antiinflammatory activity in C57BL/6 mouse DC assessed as inhibition of LPS-induced IP-10 production at 0.1 ug/ml after 24 hrs by ELISA; type: functional; outline: as §1
[17] = Antiinflammatory activity in C57BL/6 mouse DC assessed as inhibition of LPS-induced TNFalpha production at 1 ug/ml after 24 hrs by ELISA; type: functional; outline: as §1
[18] = Antiinflammatory activity in C57BL/6 mouse DC assessed as inhibition of LPS-induced IP-10 production at 1 ug/ml after 24 hrs by ELISA; type: functional; outline: as §1
K562 [19] = assay: Cytotoxicity against human K562 cells at 10 uM after 72 hrs by MTT assay; type: functional, cell-based
Outline: (§2)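 Three-day MTT screen with 5000–10,000 cells/well and 72 h compound exposure at the top screening concentration. After 3 h of MTT uptake, lysis with 10% SDS–0.01 N HCl, then A540 read after 1 h. % cytotoxicity = (1 − X/R1)×100, where X is treated minus blank absorbance and R1 is untreated control absorbance.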

PA-1 [20] = assay: Cytotoxicity against human PA1 cells at 10 uM after 72 hrs by MTT assay; type: functional, cell-based; outline: as §2
HBL-100 [21] = assay: Cytotoxicity against human HBL100 cells at 10 uM after 72 hrs by MTT assay; type: functional, cell-based; outline: as §2
ECV-304 [22] = assay: Cytotoxicity against human ECV304 cells at 10 uM after 72 hrs by MTT assay; type: functional, cell-based; outline: as §2
A549 [23] = assay: Cytotoxicity against human A549 cells at 10 uM after 72 hrs by MTT assay; type: functional, cell-based; outline: as §2
SW-620 [24] = assay: Cytotoxicity against human SW620 cells at 10 uM after 72 hrs by MTT assay; type: functional, cell-based; outline: as §2
KB [25] = assay: Cytotoxicity against human KB cells at 10 uM after 72 hrs by MTT assay; type: functional, cell-based; outline: as §2
DU-145 [26] = assay: Cytotoxicity against human DU145 cells at 10 uM after 72 hrs by MTT assay; type: functional, cell-based; outline: as §2
[27] = Cytotoxicity against mouse NIH/3T3 cells at 10 uM after 72 hrs by MTT assay; type: cell-based; settings: nih3t3, 72 h; outline: as §2
MIA PaCa-2 [28] = assay: Cytotoxicity against human MIAPaCa2 cells at 10 uM after 72 hrs by MTT assay; type: functional, cell-based; outline: as §2

Compound | IC50 (ECV-304 [2]) | inhibition (INH) [3] | IC50 (SW-620 [4]) | IC50 (PA-1 [5]) | inhibition (INH) [6] | IC50 (KB [7]) | IC50 (DU-145 [8]) | IC50 (A549 [9]) | IC50 (HBL-100 [10]) | inhibition (INH) [11] | IC50 (K562 [12]) | IC50 (MIA PaCa-2 [13]) | inhibition (INH) [14] | inhibition (INH) [15] | inhibition (INH) [16] | inhibition (INH) [17] | inhibition (INH) [18] | Activity (K562 [19]) | Activity (PA-1 [20]) | Activity (HBL-100 [21]) | also measured
C#CCn1cc(C(=O)NC(CC(=O)Nc2ccccc2)c2ccccc2)c(=O)c2cc(F)c(Cl)nc21 (centres undefined) | > 10 µM | 84.8% | 5.7 µM | 2.1 µM | 60% | > 10 µM | 5.9 µM | > 10 µM | 9.3 µM | 80% | 6.6 µM | 6.9 µM | 96% | 106.8% | 17.3% | 99% | 102.4% | – | – | – | IC50 ([1]; Mus musculus, NIH3T3, 72 h, read-out: IC50): 9.7 µM
C#CCn1cc(C(=O)NC(CC(=O)NC2CCCC2)c2ccccc2)c(=O)c2cccnc21 (centres undefined) | – | 62.4% | – | – | – | – | – | – | – | 19.3% | – | – | – | 52.1% | 38.8% | 34.7% | 25% | inactive | inactive | inactive | Activity (ECV-304 [22]): inactive; Activity (A549 [23]): inactive; Activity (SW-620 [24]): inactive; Activity (KB [25]): inactive; Activity (DU-145 [26]): inactive; Activity [27]: Not Active; Activity (MIA PaCa-2 [28]): inactive
C#CCn1cc(C(=O)NC(CC(=O)Nc2ccccc2)c2ccccc2)c(=O)c2cccnc21 (centres undefined) | > 10 µM | 75.1% | > 10 µM | > 10 µM | – | > 10 µM | 7.2 µM | > 10 µM | > 10 µM | 19.1% | > 10 µM | > 10 µM | – | 78.5% | 31.7% | 29.7% | 33.1% | – | – | – | IC50 ([1]; nih3t3): Not Active
C#CCn1cc(C(=O)NC(CC(=O)Nc2ccccn2)c2ccccc2)c(=O)c2cccnc21 (centres undefined) | – | 34.1% | – | – | 74.4% | – | – | – | – | – | – | – | 74.9% | 50.1% | – | – | – | inactive | inactive | inactive | Activity (ECV-304 [22]): inactive; Activity (A549 [23]): inactive; Activity (SW-620 [24]): inactive; Activity (KB [25]): inactive; Activity (DU-145 [26]): inactive; Activity [27]: Not Active; Activity (MIA PaCa-2 [28]): inactive
